Apaf-1 act: activates human Apaf-1 apoptosome. Apaf-1 apoptosome caspase-3 activation, DEVD-Rh110 fluorescence; hits give low values. activity change, negative = activation, % at 20 µM. hit rate 0.31% among 330,000;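 active = activity change at or below -40% at 20 µM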
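Material: reconstituted apoptosome of Apaf-1, cytochrome c, caspase-9, procaspase-3; times: 30 min preincubation, 50 min reaction, room temperature; measured by: fluorescence, 540 nm emission, 480 nm excitation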
* marks the source's active call; other numbers are inactive results. The list is a sample of the results.

SMILES	Apaf-1 act
Clc1ccccc1OCc1nn2c(-c3ccncc3)nnc2s1	41
CCOc1cc(CNc2ccc(N3CCCC3)cc2)cc(Cl)c1OC	55
COCCOc1cc(NCc2ccccc2)c2ncn(C(C)C)c2c1	68
O=S(=O)(c1cccc2cccnc12)N1CCCCC1	-44*
CCC[C@@H](CN1CCC[C@H]1CN1C(N)=NC[C@@H]1Cc1ccccc1)N1C[C@@H](Cc2ccccc2)N(CCCC2CCCC2)C1=N	70
CCc1ccc(OCCNc2cc(N3CCNC(C)C3)ccc2[N+](=O)[O-])cc1 (centres undefined)	75
COc1ccc(NS(=O)(=O)c2cccc(C(=O)N/N=C/c3cn(-c4ccccc4)nc3-c3ccc(OC)cc3)c2)cc1	-45*
CCCCCC#CCC#CCC#CCC#CCCCC(=O)O	41
Oc1ccc(N=Cc2ccc(OCc3ccccc3)cc2)cc1	93
COc1ccc(-c2ccc(C(c3c(C)[nH][nH]c3=O)c3c(C)[nH][nH]c3=O)o2)c([N+](=O)[O-])c1	75
COc1ccc(C2=NN(c3ccccc3)C(=O)/C2=C\c2ccc(O)c(OC)c2)cc1	90
CCC(COC)Oc1cc(NCc2ccccc2)c2ncn(C(C)C)c2c1 (centres undefined)	97
C#CCOCCOCCOCCNc1nc(N2CCN(C(=O)C([C@@H](C)CC)n3cc(C(N)COC(=O)C(F)(F)F)nn3)CC2)nc(N2CCN(C(=O)[C@H](Cc3cc4ccccc4[nH]3)n3cc(C(N)CO)nn3)CC2)n1 (some centres undefined)	49
COc1ccc(NCc2cc3cc(OC)ccc3[nH]c2=O)cc1	47
COc1ccccc1N1CCN(C(=O)C(C)CS(=O)(=O)c2ccc3c(c2)NC(=O)CS3)CC1 (centres undefined)	-428*
O=C(Nc1ccc2nsnc2c1)N1CCCCC1	73
COc1ccccc1/C=N/Nc1cc(N(C)C)nc(N(C)C)n1	84
CCc1cc2c(nc1CC)CCN(CC/C(C)=N/OC[C@H]1O[C@H](c3ccccc3)C=C[C@@H]1Oc1ccc(OC)cc1)C2	43
Cc1cc(-c2ccc(N=Nc3c(S(=O)(=O)O)cc4cc(S(=O)(=O)O)cc(N)c4c3O)c(C)c2)ccc1N=Nc1c(S(=O)(=O)O)cc2cc(S(=O)(=O)O)cc(N)c2c1O	98
O=C1C(Cl)=C(N2CCCCC2)C(=O)C(Cl)=C1c1cnc(N2CCCCC2)s1	48
CN(C)CCOc1ccc(-c2c(-c3ccccc3)sc3ccccc23)cc1	77
C=CCn1c(N)c(C(=O)Nc2cccc(C)c2)c2nc3ccccc3nc21	48
Cc1ccc(NC2=CC(=O)C(=O)c3ccccc32)cc1	87
Nc1c(S(=O)(=O)c2cccs2)c2nc3ccccc3nc2n1CCc1ccccc1	71
C=C(C)C(=O)Nc1cccc(C2=NOC3(C2)C[C@H](C(N)=O)N(C(=O)CC)C3)c1 (some centres undefined)	-271*
SMILES	Apaf-1 act
Clc1ccc(SCCOCCN2CCOCC2)cc1	-53*
COc1ccc2ccccc2c1C1CC(=O)N2CN(C)CSC2=C1C#N (centres undefined)	71
O=C(CCS(=O)(=O)c1ccc(Br)cc1)NCc1ccc(F)cc1	-99*
COc1cc2nc(Nc3ccc(C)c(Cl)c3)nc(N)c2cc1OC	45
O=C(O)c1cc(O)c2c(c1)[C@H]([C@H]1c3cc(C(=O)O)cc(O)c3C(=O)c3c(O[C@@H]4O[C@H](CO)[C@@H](O)[C@H](O)[C@H]4O)cccc31)c1cccc(OC3O[C@H](CO)[C@@H](O)[C@H](O)[C@H]3O)c1C2=O (some centres undefined)	89
CC(C)[C@@H]1CN=C(N)N1C[C@@H]1CCCN1C[C@H](C)N1C[C@@H](Cc2ccccc2)N(CCc2ccc(Cl)c(Cl)c2)C1=N	54
CCCCC(=O)NC(c1ccc(C(C)C)cc1)c1ccc2cccnc2c1O (centres undefined)	-463*
CCc1ccc(S(=O)(=O)/N=C2\C=C(Nc3cccc(C(=O)O)c3)C(=O)c3ccccc32)cc1	91
CCC1CCCCN1C(=O)COc1ccc(N(C)S(=O)(=O)c2ccc(C)cc2)cc1 (centres undefined)	51
O=C(O)c1ccccc1-c1ccc(/C=c2\sc3nc4cc(Br)cnc4n3c2=O)o1	72
CCOc1cc(/C=C2/C(=O)N(c3ccccc3)N=C2C)ccc1OC(=O)c1cccs1	69
CCCC(=Nc1ccc(N)cc1)C1=C(O)C(C(=O)OC)C(C)(C)CC1=O (centres undefined)	67
O=C(COc1ccc2c3c(c(=O)oc2c1)CCC3)N1CCN(c2ccc(F)cc2)CC1	42
N#Cc1ccc(C23CC4(C2)[C@H](CN(CC2CCCCC2)[C@@H]4c2ccccc2)C3c2ccc(C(F)(F)F)cc2)cc1 (some centres undefined)	42
C#CCOc1ccc(/C=C2/C(=O)N(c3cccc(C(=O)O)c3)N=C2C)cc1OC	43
O=C(NC1(O)C(=O)c2ccccc2C1=O)c1ccccc1	94
CC(=O)Nc1ccc(S(=O)(=O)NC2(C(F)(F)F)NC(=O)N(c3ccc(Cl)cc3)C2=O)cc1 (centres undefined)	-58*
O=C1C=C(Nc2cccc3cccnc23)c2ccccc2C1=O	47
COC(=O)c1cc(C)nc2c1C(=O)C(=O)C=C2N1CCOCC1	99
CCCCc1cc(=O)oc2cc(OCC(=O)NCCN3CCOCC3)c(Cl)cc12	61
CN(Cc1ccccc1)C(=O)CN1C(=O)NC(C)(c2ccc(C(C)(C)C)cc2)C1=O (centres undefined)	42
Nc1ccc(C(=O)O)cc1	-5
COc1ccc2nc(C)cc(N/N=C/c3ccc(F)cc3)c2c1	50
CCOC(=O)N=Nc1c2ccccc2c2nc3no[nH]c3nc12	88
Cc1ccc(-n2nc3ccc(N)cc3n2)cc1Cl	96
SMILES	Apaf-1 act
C=C(C)C(=O)Nc1cccc(C2=NOC3(C2)C[C@H](C(N)=O)N(C(=O)CC#N)C3)c1 (some centres undefined)	-166*
COC(=O)CCC(=O)OC1(C)C(=O)C2=CN(C3CC3)C(c3ccc(OC)cc3)=CC2=C(Br)C1=O (centres undefined)	61
O=C(/C=C/c1ccc(-c2ccccc2[N+](=O)[O-])o1)c1ccco1	43
COc1cc(NC2CCCCC2O)c2nc(-c3ccc(Cl)cc3)ccc2c1 (centres undefined)	55
Cn1nc(-c2ccc(Cl)cc2)c2cc(C(=O)NCCCN3CCCC3)sc21	49
CCN(CC)c1ccc(NC(=O)CCS(=O)(=O)c2ccc(Br)cc2)c(C)c1	-136*
CCOC(=O)NNc1ccc2nonc2c1[N+](=O)[O-]	96
CCOc1ccc(/C=C/[N+](=O)[O-])c2ccccc12	80
COC(=O)CCC(=O)OC1(C)C(=O)C=C2C=C(C3CC3)N(C3CCCCC3)C=C2C1=O (centres undefined)	62
CCn1cc(CN2CCC(n3nccc3NC(=O)c3cccc(F)c3)CC2)cn1	-302*
COc1ccc(-c2coc3c(CN4CCCCC4)c(O)c(CN4CCCCC4)c(O)c3c2=O)cc1	42

Screening data from PubChem.
